Experiment [1] is described as follows: Intrinsic cytotoxicity against human MES-SA/Dx5 cells. The experiment is classed as functional. In a few lines:
(§1)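 MES-SA/DX5 (P-gp-overexpressing human sarcoma) cells seeded at 1.2 × 10⁴ cells/well and incubated 24 h at 37 °C. They were then exposed for 60 h to varying concentrations of test compound, with or without 100 nM Taxol. Survival was read by Cell Counting Kit-8, and GI₅₀/EC₅₀ were taken from the concentration series.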

Experiment [2] deals with Cytochrome P450 3A4 (Homo sapiens, UniProt P08684). As to the kind of experiment: Inhibition of human CYP3A4. The experiment is classed as ADME.
Cytochrome P450 3A4, sequence (P08684 whole entry): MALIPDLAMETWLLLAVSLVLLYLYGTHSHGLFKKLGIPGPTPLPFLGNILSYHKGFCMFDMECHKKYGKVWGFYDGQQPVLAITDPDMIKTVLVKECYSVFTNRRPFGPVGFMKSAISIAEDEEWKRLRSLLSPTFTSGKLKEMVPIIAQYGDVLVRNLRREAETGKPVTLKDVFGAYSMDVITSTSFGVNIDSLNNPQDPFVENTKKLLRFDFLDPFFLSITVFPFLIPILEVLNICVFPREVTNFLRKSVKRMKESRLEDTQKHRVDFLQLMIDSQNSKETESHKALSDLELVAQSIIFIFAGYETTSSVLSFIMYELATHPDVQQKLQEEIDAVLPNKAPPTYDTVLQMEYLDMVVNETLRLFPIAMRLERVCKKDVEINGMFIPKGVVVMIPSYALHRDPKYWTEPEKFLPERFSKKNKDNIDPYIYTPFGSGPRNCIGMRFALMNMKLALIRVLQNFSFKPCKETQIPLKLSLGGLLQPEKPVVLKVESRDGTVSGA
Experiment [3] is described as follows: Cytotoxicity against human MES-SA/Dx5 cells. The experiment is classed as functional, cell-based. In outline: as §1

Structures are written as SMILES. Some results are limits rather than exact numbers.

What is called GI50 is the concentration giving 50% growth inhibition. Lower therefore signals greater sensitivity of the cells. With `COC(=O)c1cccc(NC(=O)COc2ccc(C34CC5CC(CC(C(=O)N6CCc7cc(OC)c(OC)cc7C6)(C5)C3)C4)cc2)c1`, the concentration for 50% growth inhibition (GI50) in experiment [1] is over 20 µM.

Broadly, the IC50 is the midpoint of a concentration-inhibition curve. For `COC(=O)c1cccc(NC(=O)COc2ccc(C34CC5CC(CC(C(=O)N6CCN(Cc7ccc(C(F)(F)F)cc7)CC6)(C5)C3)C4)cc2)c1`, in experiment [1], the GI50 is over 20 µM. The same compound had an IC50 in experiment [2] of 2030 nM.

As to `COc1cc2c(cc1OC)CN(C(=O)C13CC4CC(C1)CC(c1ccc(OCC(=O)Nc5cccc(C(F)(F)F)c5)cc1)(C4)C3)CC2`, the GI50 in experiment [1] turned out to be 12.1 µM.

Regarding `COC(=O)c1ccc(NC(=O)COc2ccc(C34CC5CC(CC(C(=O)N6CCc7cc(OC)c(OC)cc7C6)(C5)C3)C4)cc2)cc1`, the GI50 in experiment [1] stood at 14.3 µM.

In experiment [1], `COC(=O)c1cccc(NC(=O)COc2ccc(C34CC5CC(CC(C(=O)N6CCN(Cc7ccc(OC)cc7)CC6)(C5)C3)C4)cc2)c1` returned a GI50 of 14 µM. Besides, the midpoint of inhibition in experiment [2], the IC50, lay at 890 nM.

`COC(=O)c1cccc(NC(=O)COc2ccc(C34CC5CC(CC(C(=O)OCc6ccccc6)(C5)C3)C4)cc2)c1` registered a GI50 in experiment [1] of over 20 µM.

The compound `COc1cc2c(cc1OC)CN(C(=O)C13CC4CC(C1)CC(c1ccc(OCC(=O)Nc5cccc6cccnc56)cc1)(C4)C3)CC2` yielded a GI50 in experiment [1] of over 20 µM.

`COC(=O)c1cccc(NC(=O)COc2ccc(C34CC5CC(CC(C(=O)Nc6ccc(C(C)(C)C)cc6)(C5)C3)C4)cc2)c1`: the GI50 in experiment [1] was over 20 µM.

`COC(=O)c1cccc(NC(=O)COc2ccc(C34CC5CC(CC(C(=O)NCCN(C)C)(C5)C3)C4)cc2)c1` yielded a GI50 in experiment [1] of over 20 µM.

In turn, `COC(=O)c1cccc(NC(=O)COc2ccc(C34CC5CC(CC(C(N)=O)(C5)C3)C4)cc2)c1` had a GI50 in experiment [1] of 14.3 µM.

`COc1ccc(CCN(C)CCCC(C#N)(c2ccc(OC)c(OC)c2)C(C)C)cc1OC` (stereo not given) showed a GI50 in experiment [1] of over 20 µM.

Regarding `COc1cc2c(cc1OC)CN(C(=O)C13CC4CC(C1)CC(c1ccc(OCC(=O)Nc5cccc(C#N)c5)cc1)(C4)C3)CC2`, the GI50 in experiment [1] was over 20 µM. For the same compound, the IC50 in experiment [2] was over 5000 nM.

In the case of `COc1cc2c(cc1OC)CN(C(=O)C13CC4CC(C1)CC(c1ccc(OCC(=O)Nc5cccc(C(=O)NCc6ccco6)c5)cc1)(C4)C3)CC2`, the GI50 in experiment [1] was over 20 µM.

`COc1cc2c(cc1OC)CN(C(=O)C13CC4CC(C1)CC(c1ccc(OCC(=O)Nc5cccc(C(N)=O)c5)cc1)(C4)C3)CC2` returned a GI50 in experiment [1] of 16.3 µM.

In turn, `COC(=O)c1ccccc1NC(=O)COc1ccc(C23CC4CC(CC(C(=O)N5CCc6cc(OC)c(OC)cc6C5)(C4)C2)C3)cc1` had a GI50 in experiment [1] of over 20 µM. The IC50 in experiment [2] worked out at 3790 nM.

In experiment [1], `COC(=O)c1cccc(NC(=O)COc2ccc(C34CC5CC(CC(C(=O)N6CCN(Cc7cccc(OC)c7)CC6)(C5)C3)C4)cc2)c1` gave a GI50 of 13.2 µM. This compound registered an IC50 in experiment [2] of 820 nM.

The compound `COC(=O)c1cccc(NC(=O)COc2ccc(C34CC5CC(CC(C(=O)NCc6ccc(OC)c(OC)c6)(C5)C3)C4)cc2)c1` displayed a concentration for 50% growth inhibition (GI50) in experiment [1] of over 20 µM.

As for `COC(=O)c1cccc(NC(=O)COc2ccc(C34CC5CC(CC(C(=O)N6CCN(Cc7ccc(F)cc7)CC6)(C5)C3)C4)cc2)c1`, the GI50 in experiment [1] was over 20 µM.

Consider `CC(=O)O[C@H]1C(=O)[C@@]2(C)[C@H]([C@H](OC(=O)c3ccccc3)[C@]3(O)C[C@H](OC(=O)[C@H](O)[C@@H](NC(=O)c4ccccc4)c4ccccc4)C(C)=C1C3(C)C)[C@]1(OC(C)=O)CO[C@@H]1C[C@@H]2O` [PACLITAXEL], for which the GI50 in experiment [1] is 7.54 µM. Moreover, the IC50 in experiment [3] worked out at 7.54 µM.

(Values after ChEMBL document CHEMBL1155982 (Bioorg Med Chem Lett, 2009).)
